Experiments:
[1] = system: HCT-116 p21^−/− cells; assay: Cell viability assay, HCT-116 p21-/-; format: cell-based, human; details: GI50 after 48 h
How it was run: (§1)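 HCT-116 p21+/+ and p21−/− cells were seeded in 96-well plates and rested 24 h. A time-zero plate was read with CellTiter-Blue (resazurin) after 90 min at 37 °C, fluorescence 544 nm ex / 590 nm em. Serially diluted test compound was added as 4× solution. Viability was re-read at 48 h and GI50 derived. For coadministration, 10 μM 25-OHC was added with test compound at 250 nM or 10 nM.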

[2] = system: ceramide labeling in HCT-116 cells; assay: Ceramide labeling, [3H]serine pulse labeling, HCT-116; format: cell-based, human; details: range of concentrations
[3] = system: CERT; assay: CERT protein amount in treated cells; format: cell-based, human; details: GI90 concentration, HCT-116 or A549 cells
[4] = target: T1, OSBP-Myc-His (Homo sapiens, UniProt P22059); assay: [3H]25-OHC charcoal-dextran binding assay, wild-type OSBP-Myc-His; details: read-out: Ki, OSBP-Myc-His; competition with 20 nM [3H]25-OHC; mean ± s.d.
T1 sequence (P22059 1-807): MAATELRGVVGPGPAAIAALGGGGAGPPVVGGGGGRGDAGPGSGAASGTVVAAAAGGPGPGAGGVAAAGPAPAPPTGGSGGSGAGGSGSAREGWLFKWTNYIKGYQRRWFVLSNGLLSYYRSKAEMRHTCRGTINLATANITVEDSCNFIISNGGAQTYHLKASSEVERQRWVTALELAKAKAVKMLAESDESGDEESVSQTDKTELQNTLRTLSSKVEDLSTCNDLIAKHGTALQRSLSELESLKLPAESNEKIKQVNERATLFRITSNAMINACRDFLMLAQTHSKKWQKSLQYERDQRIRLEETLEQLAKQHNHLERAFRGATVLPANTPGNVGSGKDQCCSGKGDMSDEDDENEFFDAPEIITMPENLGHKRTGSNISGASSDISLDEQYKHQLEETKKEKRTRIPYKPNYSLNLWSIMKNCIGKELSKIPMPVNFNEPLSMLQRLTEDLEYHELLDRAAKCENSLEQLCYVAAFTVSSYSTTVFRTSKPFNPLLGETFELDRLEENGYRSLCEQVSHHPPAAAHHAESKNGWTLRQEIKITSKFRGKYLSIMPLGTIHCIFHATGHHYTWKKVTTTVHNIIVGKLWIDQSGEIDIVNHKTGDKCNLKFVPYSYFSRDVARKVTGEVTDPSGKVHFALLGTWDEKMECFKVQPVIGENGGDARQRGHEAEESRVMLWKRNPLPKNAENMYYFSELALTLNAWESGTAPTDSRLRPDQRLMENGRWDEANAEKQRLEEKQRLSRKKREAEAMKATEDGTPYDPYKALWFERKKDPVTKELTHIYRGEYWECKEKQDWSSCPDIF

[5] = target: T2, OSBP (Homo sapiens, UniProt P22059); assay: OSBP localization by immunofluorescence microscopy, A549; format: cell-based; details: A549 cells
T2 sequence (P22059 1-807): T1 sequence (P22059 1-807)
How it was run: (§2)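 Cells on coverslips were grown 72 h, then given test compound or vehicle (4 h for HCT-116). They were fixed 10 min in 3.7% formaldehyde/PBS and permeabilised 5 min in 0.5% Triton X-100. Blocking used Image-iT FX, then 1% BSA/PBS. Rabbit anti-OSBP (N-terminus) and mouse anti-p230 were applied overnight at 4 °C, then Alexa Fluor secondaries for 60 min with Hoechst 33258. Imaging was by confocal microscopy.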

[6] = system: HeLa cells overexpressing wild-type OSBP; assay: Overexpression-viability assay, wild-type OSBP-Myc-His; format: cell-based, human; details: 48 h, versus lacZ
[7] = system: HCT-116 cells; assay: Suppression of antiproliferative activity by 25-OHC coadministration; format: cell-based, human
How it was run: as §1

[8] = target: T3, ORP4L-Myc-His (Homo sapiens, UniProt Q969R2); assay: [3H]25-OHC charcoal-dextran binding assay, ORP4L-Myc-His
T3 sequence (Q969R2 1-916): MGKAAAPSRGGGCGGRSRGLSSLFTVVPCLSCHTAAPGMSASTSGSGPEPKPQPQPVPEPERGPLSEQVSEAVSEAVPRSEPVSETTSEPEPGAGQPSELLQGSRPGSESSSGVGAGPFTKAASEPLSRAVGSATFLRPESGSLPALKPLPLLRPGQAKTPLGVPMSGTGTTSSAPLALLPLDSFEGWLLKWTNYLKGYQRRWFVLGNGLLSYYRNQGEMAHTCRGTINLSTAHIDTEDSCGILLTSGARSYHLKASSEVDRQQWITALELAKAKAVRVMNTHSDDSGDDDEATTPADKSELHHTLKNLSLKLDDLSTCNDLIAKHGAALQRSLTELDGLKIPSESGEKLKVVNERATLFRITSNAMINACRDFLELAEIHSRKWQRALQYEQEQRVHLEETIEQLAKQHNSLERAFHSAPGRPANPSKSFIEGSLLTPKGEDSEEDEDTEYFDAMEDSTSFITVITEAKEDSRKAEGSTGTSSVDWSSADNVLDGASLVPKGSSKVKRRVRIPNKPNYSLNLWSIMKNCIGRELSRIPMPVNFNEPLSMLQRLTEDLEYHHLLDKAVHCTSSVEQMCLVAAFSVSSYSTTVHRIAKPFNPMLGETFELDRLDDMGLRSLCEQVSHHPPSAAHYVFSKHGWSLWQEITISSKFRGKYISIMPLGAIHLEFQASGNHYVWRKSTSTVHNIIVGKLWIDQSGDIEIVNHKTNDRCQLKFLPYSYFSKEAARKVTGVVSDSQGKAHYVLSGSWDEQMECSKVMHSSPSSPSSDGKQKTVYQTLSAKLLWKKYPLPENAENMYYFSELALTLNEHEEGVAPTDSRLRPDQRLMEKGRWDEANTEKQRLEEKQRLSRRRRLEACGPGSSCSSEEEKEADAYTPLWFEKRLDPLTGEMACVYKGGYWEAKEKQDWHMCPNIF

[9] = target: T2, OSBP; assay: OSBP localization by immunofluorescence microscopy, HCT-116; format: cell-based; details: HCT-116 cells, 4 h; 5 μM schweinfurthin A, 10 nM OSW-1, 20 nM cephalostatin 1
How it was run: as §2

[10] = system: HCT-116 p21^−/− cells stably transfected with shOSBP or shNT; assay: OSBP shRNA knockdown and dose-shift experiment; format: cell-based, human; details: 72 h
How it was run: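 HCT-116 p21−/− cells were stably transfected with OSBP-targeting or nontargeting shRNA in the pSIREN-RetroQ vector. […] Values are mean ± s.d. of 3–4 experiments, compared with shNT cells by two-tailed Student's t-test.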

Row | Structure (SMILES) | p21^−/− selectivity of growth inhibition (HCT-116 p21^−/− versus wild-type) [1] | Effect on ceramide labeling [2] | Amount of CERT protein [3] | Ki [4] | OSBP localization [5] | Desensitization factor by OSBP overexpression (relative GI30) [6] | Growth inhibition when administered alone ([7]; 10 nM, HCT-116 cells, 48 h) | Effect of 10 μM 25-OHC coadministration on growth inhibition ([7]; HCT-116 cells, 250 nM cephalostatin 1 or 10 nM OSW-1) | Ki ([8]; read-out: Ki, ORP4L-Myc-His, competition with 20 nM [3H]25-OHC, mean ± s.d.) | OSBP localization [9] | Sensitization by OSBP shRNA knockdown (GI50 shift shOSBP vs shNT) [10] | Effect of 25-OHC coadministration on antiproliferative activity ([7]; HCT-116 and HeLa cell lines) | Factor by which affinity for ORP4L is lower than affinity for OSBP ([8]; ratio of Ki values ORP4L / OSBP)
1 | COc1ccc(C(=O)O[C@H]2[C@H](O[C@@H]3[C@@H](OC(C)=O)[C@H](O[C@H]4C[C@H]5[C@@H]6CC=C7C[C@@H](O)CC[C@]7(C)[C@H]6CC[C@]5(C)[C@@]4(O)[C@H](C)C(=O)CCC(C)C)OC[C@@H]3O)OC[C@@H](O)[C@@H]2O)cc1 [OSW-1] | selectively growth-inhibitory | no effect | not affected | 26 nM | dispersal or vesiculation of OSBP | 2–5 | > 75% | nearly complete desensitization | 54 ± 11 nM | localize to a perinuclear position that did not localize with p230 | – | – | –
2 | CC(C)=CCC/C(C)=C/Cc1c(O)cc(/C=C/c2cc(O)c3c(c2)C[C@@H]2C(C)(C)[C@H](O)[C@H](O)C[C@@]2(C)O3)cc1O [schweinfurthin A] | selectively growth-inhibitory | – | – | – | – | 2–5 | – | – | – | accumulate at perinuclear positions with a large degree of co-localization with the trans-Golgi marker p230 | nine | desensitized cells to schweinfurthin A, although to a lesser degree | ~ 40

— PMC3158287 (Nature chemical biology, 2011)
